Calls of active or inactive are those of the source. The rule behind the calls is not given here.
How the values were obtained:
Tubulin (Homo sapiens) [1] = target: T1, Tubulin (Homo sapiens) (UniProt P68371+Q9H4B7+P0DPH7+P68366+Q13509+Q71U36+P04350+Q3ZCM7+P07437+P68363+Q9BQE3+Q6PEY2+Q13885+Q9BVA1+Q9BUF5); experiment: Induction of microtubule depolymerization in human MCF7 cells at 1 uM after 16 hrs by immunofluorescence staining based confocal microscopic analysis; assay type: cell-based
[2] = tested on: UDP-glucuronosyltransferases (UGTs); experiment: Metabolic stability in human liver microsomes assessed as UGT-mediated N-glucuronidation by measuring intrinsic clearance at 3 uM measured up to 45 mins by LC-MS/MS analysis; assay type: ADME; conditions: microsomes, 0.75 h, 3 µM
Summary of the method: (§1)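 Pooled human liver microsomes (0.5 mg/mL protein final) with alamethicin (25 µg/mg) in 0.1 M phosphate pH 7.4, compound 3 µM final (0.25% DMSO), preincubated 37 °C. Reaction started with UDPGA (1 mM final). Sampled at 0, 5, 15, 30, 45 min into methanol, analysed by LC-MS/MS. Minus-UDPGA control run 45 min. Single incubations; t½ and CLint taken from the elimination rate constant.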

MCF7 = experiment: Antiproliferative activity against human MCF7 cells assessed as reduction in cell viability after 72 hrs by alamar blue assay; assay type: functional, cell-based; conditions: MCF7, 72 h
Summary of the method: (§2)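 Cells seeded at 5 x 10^3/well (MCF-7) or 1 x 10^4/well (HT-29, HEK-293T) and treated after 24 h with serial dilutions (0.001-100 µM) in 1% v/v ethanol vehicle. Alamar Blue 10% v/v added at 72 h, then 3-5 h at 37 °C in the dark; fluorescence ex 530/em 590 nm. Viability relative to vehicle; IC50 from dose-response curves; mean of three experiments in triplicate.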

[3] = Selectivity index, ratio of IC50 for human MCF7 cells to IC50 for human HT-29 cells assessed as reduction in cell viability after 72 hrs by alamar blue assay; assay type: functional
HT-29 = experiment: Antiproliferative activity against human HT-29 cells assessed as reduction in cell viability after 72 hrs by alamar blue assay; assay type: functional, cell-based; conditions: HT-29, 72 h; summary of the method: as §2
[4] = tested on: UDP-glucuronosyltransferases (UGTs); experiment: Metabolic stability in human liver microsomes assessed as UGT-mediated N-glucuronidation by measuring half life at 3 uM measured up to 45 mins by LC-MS/MS analysis; assay type: ADME; conditions: microsomes, 0.75 h, 3 µM; summary of the method: as §1
Tubulin (Homo sapiens) [5] = target: T1, Tubulin (Homo sapiens); experiment: Binding affinity to tubulin in human MCF7 cells assessed as inhibition of tubulin-EBI adduct formation preincubated for 2 hrs followed by EBI addition and measured after 1.5 hrs by Western blotting analysis; assay type: cell-based; conditions: time 3.5 hrs
Summary of the method: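 MCF-7 cells (5 × 10^4/well) were incubated overnight, then given vehicle (0.1% v/v ethanol) or compound at 10 µM for 2 h. Selected wells then received EBI (100 µM) for 1.5 h. Cells were washed in ice-cold PBS, lysed in Laemmli buffer and run on SDS-PAGE. Blots were probed for β-tubulin and the β-tubulin–EBI adduct, with GAPDH as loading control. Three independent experiments.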

Bos taurus = species: Bos taurus; experiment: Inhibition of bovine brain tubulin polymerization at 10 uM measured at 30 sec interval for 30 mins in presence of GTP by turbidimetry-based spectrophotometric method

SMILES: CC(=O)O[C@H]1C(=O)[C@@]2(C)[C@H]([C@H](OC(=O)c3ccccc3)[C@]3(O)C[C@H](OC(=O)[C@H](O)[C@@H](NC(=O)c4ccccc4)c4ccccc4)C(C)=C1C3(C)C)[C@]1(OC(C)=O)CO[C@@H]1C[C@@H]2O
- Activity (Tubulin (Homo sapiens) [1]): Active

SMILES: COc1ccc(/C=C\c2cc(OC)c(OC)c(OC)c2)cc1O [COMBRETASTATIN A4]
- CLH [2]: 645 µL/min/mg
- IC50 (MCF7): 4 nM
- Ratio IC50 [3]: 0.001
- IC50 (HT-29): 4160 nM
- t1/2 [4]: 2.71 min
- Activity (Tubulin (Homo sapiens) [5]): Active
- inhibition (Bos taurus): Active

Reference: ChEMBL document CHEMBL4680165, “β-Lactams with antiproliferative and antiapoptotic activity in breast and chemoresistant colon cancer cells” (Eur J Med Chem, 2020)
